In the library only some 12% were active in any assay of this set; here they are far more common.
Arbovirus inh = antivirals against arbovirus infection, primary screen, cell-based, full library, 10K replicate subset; inhibition, % at 10 µM; actives 0.37% (n = 200,000); arbovirus infection cell-based antiviral screen; in the data active = inhibition above about 30%
Rad51 HR inh = human RAD51 strand exchange inhibitors, primary screen, biochemical, fluorescence; hRad51 DNA strand exchange, fluorescence dequenching; inhibition, % at 10 µM; actives 0.085% (n = 200,000); AID 1385, 2008;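 active = inhibition above 40% at the single screening dose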;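 also: 0% = DMSO control wells and 100% = blanks with heterologous ssDNA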
Target sequence (Q06609 whole entry, looked up): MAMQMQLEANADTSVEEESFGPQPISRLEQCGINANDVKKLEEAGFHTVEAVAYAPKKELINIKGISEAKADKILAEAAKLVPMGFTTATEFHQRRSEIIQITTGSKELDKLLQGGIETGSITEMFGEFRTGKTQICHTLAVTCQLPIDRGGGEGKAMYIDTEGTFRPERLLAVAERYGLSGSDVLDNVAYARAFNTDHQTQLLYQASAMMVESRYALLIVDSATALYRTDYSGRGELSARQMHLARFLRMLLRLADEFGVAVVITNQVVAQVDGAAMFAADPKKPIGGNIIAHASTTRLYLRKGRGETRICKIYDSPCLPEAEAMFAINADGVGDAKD
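material = hRad51 filaments on single-stranded DNA | timing = filaments 15 min 37 °C, then compound 30 min | signal = FRET fluorescence dequenching, excitation 485 nm, emission 520 nm | benchmarks = control wells and blank wells on each plate | evaluation = percent inhibition relative to plate controls and blanks | compound = 10 µM final, single point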
CHOP inh = inhibitors of CHOP promoter induction, primary screen, cell-based, unfolded protein response, luciferase reporter | CHO-K1 CHOP-promoter luciferase, tunicamycin-induced, 15-18 h | actives 3.8% (n = 220,000) | AID 2732, 2010 | inhibition, % at 10 µM;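 active = compounds that reduced the stress-induced luciferase reporter signal by more than about 70% of percent inhibition, limit read from the data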;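 also: 0% = tunicamycin plus vehicle and 100% = wells without tunicamycin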
Wee1 stabilizer = Wee1 degradation inhibitors, primary screen, cell-based, HeLa, Wee1K328M-luciferase, luminescence; Wee1-like protein kinase (Homo sapiens), P30291; HeLa Luc-Wee1K328M stability; 100% = proteasome inhibitor MG132 effect; reporter increase, % at 5 µM; actives 1.2% (n = 220,000); AID 1321, 2008;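 active = activation above the mean of all tested compounds plus 3 SD, set per screening run, cut at about 8.8% in these data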;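 also: cells exposed to compound for 20 h before luminescence read; 0% = DMSO alone and 100% = MG132 at 30 µM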
L major viab = Leishmania major promastigote growth inhibition, primary screen. actives 9% (n = 200,000). AID 1063, 2008. Leishmania major promastigotes, resazurin fluorescence viability. inhibition, % at 10 µM;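 also: promastigotes grown with compound for 44 hours at 28 °C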
PKD1 kinase inh = inhibitors of human PKD1 kinase, biochemical, fluorescence polarization. Serine/threonine-protein kinase D1 (Homo sapiens), Q15139. inhibition, % (concentration not given with the values). PKD1 kinase fluorescence polarization assay. actives 0.056% (n = 200,000). AID 797, 2007
Active calls of the source: *; . = no result given. Rule as the data show it, unless noted: active = inhibition above about 50%; inactive = the rest.

SMILES | Arbovirus inh | Rad51 HR inh | CHOP inh | Wee1 stabilizer | L major viab | PKD1 kinase inh
COc1ccc(NC(=S)N2CCCC(c3nc4ccc(C)cc4[nH]3)C2)c(OC)c1 (stereo not drawn) | -1.1 | -3.7 | 24.0 | -3.9 | 99.9* | -3.3
COc1ccc(S(=O)(=O)N(C)CC(=O)Nc2ccc(C(F)(F)F)cc2)cc1Cl | -2.4 | -19.2 | 80.8* | 1.6 | -0.4 | 2.5
CCOC(=O)C1(Cc2cccc(OC)c2)CCN(Cc2ccc(OC)c(O)c2)CC1 | 13.3 | -2.9 | 60.5 | -2.6 | 84.7* | -3.1
CN(C)CCC=C1c2ccccc2CCc2ccccc21 | -6.6 | 10.9 | 19.3 | -3.5 | 87.9* | 8.6
CCOc1ccc2c(=O)c(Oc3ccccc3)c(C)oc2c1 | -0.3 | . | 76.2* | -1.2 | 3.3 | -0.8
CCc1ccccc1N(CC(=O)NCc1ccco1)C(=O)c1snc(C(N)=O)c1N | -3.6 | -10.2 | 19.7 | 1.5 | 62.3* | -4.4
COC(=O)c1sc2nc(C)nc(SCC(=O)C(C)(C)C)c2c1C | 4.6 | 2.1 | 23.5 | 4.1 | 13.2 | -4.2
COc1cccc(-n2c(CN3CCN(c4ccccn4)CC3)nc3ccc([N+](=O)[O-])cc3c2=O)c1 | -3.1 | -0.6 | 43.0 | -1.5 | 16.4 | -8.3
CCc1ccc(NC(=S)NC2CCN(Cc3ccccc3)CC2)cc1 | -0.9 | 6.2 | 35.1 | 0.4 | 96.1* | -9.3
CC1Cc2ccccc2N1C(=O)Cn1cc([N+](=O)[O-])cn1 (stereo not drawn) | 2.2 | -4.7 | -29.6 | -2.2 | -1.9 | 1.4
CC(C)OC(=O)c1cc2c(ccn2-c2ccc(F)cc2)n1CC(=O)N1CCN(C(=O)c2ccco2)CC1 | . | -34.8 | 26.7 | -2.2 | . | .
CCN(CC)S(=O)(=O)c1ccc2c(c1)nc(SC(C)C(N)=O)n2-c1ccc(OC)cc1 (stereo not drawn) | -11.5 | 63.1* | 34.7 | 0.4 | 8.1 | -7.2
CCN(CC(=O)NCc1ccccc1Cl)CC(=O)Nc1c(F)cccc1F | . | 11.6 | 4.0 | 9.5* | . | .
O=C(NC(=S)N1CCCc2ccccc21)c1ccc(Cl)cc1 | -7.0 | -1.6 | 20.4 | 1.6 | 64.2* | -6.2
CCC(C)NCCOc1ccc(C(C)(C)c2ccccc2)cc1 (stereo not drawn) | -28.6 | -11.0 | 2.9 | -0.8 | 99.6* | -6.0
CCCCS(=N)(=O)CC[C@H](N)C(=O)O (stereo partly drawn) | . | . | 43.8 | . | . | .
O=C(Nc1ccc2c(c1)OCCO2)c1ccc(Br)s1 | -2.1 | 2.8 | 26.6 | -0.9 | 53.6* | 1.5
CC(=O)N1c2ccccc2C(C)(c2ccccc2)CC1(C)C (stereo not drawn) | -10.2 | -8.8 | 35.8 | 1.9 | 9.3 | -4.5
COc1cccc(NC(=O)c2ncn[nH]2)c1 | 0.9 | -3.1 | 11.3 | -1.4 | 5.7 | 12.9
CC(=O)NS(=O)(=O)c1ccc(NC(=O)COc2ccc(C(=O)c3ccccc3)cc2)cc1 | -9.5 | 2.5 | 6.8 | 10.4* | -1.0 | -5.4
COc1ccc(C(=O)Nc2ccc(Cl)c(S(=O)(=O)Nc3ccccc3OC)c2)cc1 | 14.3 | 4.9 | 48.2 | 1.4 | 38.6 | -1.0
C/C(CC(=O)Nc1cccc(C(F)(F)F)c1)=N\NC(=O)C1CCCCC1 | 9.9 | . | 35.9 | -0.3 | -2.9 | 0.9
Cc1cnn(-c2cc(N/N=C/c3ccccc3Cl)ncn2)c1 | -4.4 | 4.0 | -4.9 | -0.2 | -4.8 | -7.8
CCOC(=O)c1cnc2c(-c3ccc(F)cc3)cnn2c1C(F)(F)F | 62.0* | 1.3 | -15.2 | -2.4 | 97.2* | -5.9
O=C(NCCCN1CCOCC1)c1cc2cc(Br)ccc2oc1=O | 9.4 | -0.1 | 59.8 | 0.9 | 15.0 | 1.6
SMILES | Arbovirus inh | Rad51 HR inh | CHOP inh | Wee1 stabilizer | L major viab | PKD1 kinase inh
Cc1ccc(/C=N/Nc2nc(C)cc(C)n2)cc1 | . | . | -6.0 | -4.2 | . | .
O=C(CNC1CCCCCC1)Nc1ccc(N2CCCC2)cc1 | -3.9 | . | -18.4 | -1.9 | 18.6 | -3.6
CSc1nc(N)n2nc(-c3ccccc3)cc2n1 | . | 2.3 | 2.4 | 7.1 | . | .
N#Cc1ccsc1NC(=O)COC(=O)CCCSc1nc2ccccc2s1 | 4.4 | -11.4 | 72.8* | -1.0 | 3.7 | 2.5
O=C(c1ccccc1)N1CCN(Cc2cccc(Oc3ccccc3)c2)CC1 | 9.4 | -3.0 | 44.7 | 6.5 | -3.7 | 6.2
O=C(NC(NC(=S)Nc1ccc(Cl)cc1Cl)C(Cl)(Cl)Cl)c1cccc([N+](=O)[O-])c1 (stereo not drawn) | -33.9 | -3.1 | 67.3 | 0.0 | 100.4* | -5.0
c1cc2c3c(cccc3c1)C(N1CCN(C3=Nc4cccc5cccc3c45)CC1)=N2 | . | . | . | 0.3 | 45.2 | -7.6
Cc1ccc(S(=O)(=O)NCCCCCC(=O)Nc2c(C)n(C)n(-c3ccccc3)c2=O)cc1 | -3.0 | -4.0 | 17.8 | 0.9 | 4.6 | -9.0
CS(=O)(=O)N(CC(=O)N/N=C/c1cccs1)c1cccc(Cl)c1Cl | 0.7 | . | 41.1 | -2.8 | 9.8 | 22.2
CC(C)c1cc(C(=O)Nc2cc(Br)ccc2O)no1 | 20.8 | 8.7 | 78.1* | 7.2 | -5.7 | -9.2
O=C(Nc1ccn(Cc2c(F)c(F)cc(F)c2F)n1)c1ccc(COc2ccccc2Cl)cc1 | -17.4 | 10.1 | 46.0 | -0.6 | 20.0 | 4.4
COc1ccc(-c2csc(NC(=S)NC(=O)/C=C/c3ccco3)n2)cc1OC | -21.9 | 2.9 | 95.4* | -2.6 | 5.7 | -1.5
CCN(CC)S(=O)(=O)c1cc(Cl)ccc1OC | 2.9 | 3.2 | 8.1 | 0.1 | 0.0 | -7.3
COc1cc(/C=N\Nc2ccc([N+](=O)[O-])cc2)ccc1OCC(=O)Nc1ccc(C)c(C)c1 | -11.7 | . | 78.0* | -1.6 | -5.8 | 6.0
COc1ccc(C(=O)Nc2cccc(/C=C(\CCC(=O)O)c3nc4ccccc4s3)c2)cc1 | . | 14.2 | 83.4* | 0.7 | . | .
CCOc1ccc(NC(=O)c2ccco2)cc1 | 2.1 | -2.1 | 23.3 | 0.1 | -2.1 | -16.1
COc1cc(/C=C/C(=O)O)ccc1OS(=O)(=O)c1ccc(C)cc1 | 1.3 | 18.2 | -8.4 | 0.9 | -10.4 | 0.8
O=[N+]([O-])c1cccc(/C=N/n2c(C3CCCCC3)n[nH]c2=S)c1 | -3.5 | 2.0 | 82.3* | -3.4 | 0.7 | -4.9
C=CCOCCN(C)C1=NS(=O)(=O)c2cc([N+](=O)[O-])ccc21 | -1.6 | 14.2 | -8.4 | -0.3 | 100.0* | -0.4

Source: PubChem
